Data as given in ChEMBL document CHEMBL1240328, “Selective compounds define Hsp90 as a major inhibitor of apoptosis in small-cell lung cancer” (Nat Chem Biol, 2007).
Calls of active or inactive are those of the source.

Columns and labels:
[1] = Drug level in tumor of human NCI-N417 cell-xenograft athymic mouse model at 75 mg/kg, ip administered as single dose after 3 hrs by HPLC/MS/MS analysis; format: ADME, organism-based, Neoplasm; set-up: dose 75 mg/kg, route intraperitoneal; settings: in vivo
In short: (§1)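 Nude mice bearing NCI-N417 xenografts received a single i.p. dose of 75 mg kg–1. Animals (n = 3) were killed at set times from 3 to 36 h. Tumors and brains were harvested and halved, and tumor drug content was quantified by HPLC/MS/MS.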

[2] = target: Heat shock protein HSP 90-beta (Homo sapiens) (UniProt P08238); assay: Binding affinity to HSP90 in human NCI-H187 cells after 24 hrs by fluorescence polarization assay
Chain of Heat shock protein HSP 90-beta (Homo sapiens) (P08238 whole entry): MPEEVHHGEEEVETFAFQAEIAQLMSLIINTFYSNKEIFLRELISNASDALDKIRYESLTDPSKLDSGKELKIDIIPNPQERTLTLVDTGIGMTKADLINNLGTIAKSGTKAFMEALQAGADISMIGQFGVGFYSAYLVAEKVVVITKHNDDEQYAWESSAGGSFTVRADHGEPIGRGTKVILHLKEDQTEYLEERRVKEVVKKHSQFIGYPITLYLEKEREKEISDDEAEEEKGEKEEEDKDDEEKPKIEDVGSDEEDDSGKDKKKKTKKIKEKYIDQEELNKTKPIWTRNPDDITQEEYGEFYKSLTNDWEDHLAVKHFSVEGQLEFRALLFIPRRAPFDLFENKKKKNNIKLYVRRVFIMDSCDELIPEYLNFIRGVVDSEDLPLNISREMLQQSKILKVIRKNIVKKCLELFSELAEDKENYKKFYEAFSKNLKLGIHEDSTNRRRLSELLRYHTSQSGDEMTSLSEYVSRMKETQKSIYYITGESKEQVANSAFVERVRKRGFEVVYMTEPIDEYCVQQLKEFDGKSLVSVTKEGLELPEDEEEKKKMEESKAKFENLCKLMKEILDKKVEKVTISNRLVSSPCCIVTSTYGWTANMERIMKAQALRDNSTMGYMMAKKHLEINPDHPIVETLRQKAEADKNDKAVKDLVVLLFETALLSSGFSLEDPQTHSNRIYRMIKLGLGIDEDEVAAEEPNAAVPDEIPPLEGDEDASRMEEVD

[3] = tested on: NCI-H417; assay: Anticancer activity against human NCI-N417 cells xenografted in athymic mouse assessed as decrease in tumor Akt activity at 75 mg/kg, ip administered as single dose measured after 36 hrs post dose by Western blot
[4] = target: Heat shock protein HSP 90-beta (Homo sapiens) (UniProt P08238); assay: Binding affinity to HSP90 in human NCI-H526 cells after 24 hrs by fluorescence polarization assay; format: cell-based
[5] = target: Heat shock protein HSP 90-beta (Homo sapiens) (UniProt P08238); assay: Inhibition of HSP90-mediated proliferation of human SKBR3cells after 72 hrs by sulforhodamine B assay
[6] = target: Heat shock protein HSP 90-beta (Homo sapiens) (UniProt P08238); assay: Binding affinity to HSP90 in human NCI-H510 cells after 24 hrs by fluorescence polarization assay; format: cell-based
[7] = target: Heat shock protein HSP 90-beta (Homo sapiens) (UniProt P08238); assay: Binding affinity to HSP90 in human SKBR3 cells after 24 hrs by fluorescence polarization assay; settings: SK-BR-3
[8] = target: Heat shock protein HSP 90-beta (Homo sapiens) (UniProt P08238); assay: Inhibition of HSP90-mediated proliferation of human NCI-H526 cells at 0.3 to 0.5 uM after 72 to 96 hrs by sulforhodamine B assay; format: cell-based
[9] = target: Heat shock protein HSP 90-beta (Homo sapiens) (UniProt P08238); assay: Inhibition of HSP90-mediated proliferation of human NCI-H510 cells at 0.3 to 0.5 uM after 72 to 96 hrs by intracellular ATP level assay
[10] = tested on: NCI-H417; assay: Anticancer activity against human NCI-N417 cells xenografted in ip dosed athymic mouse assessed as tumor caspase-3 cleavage administered daily for 5 consecutive days measured after 12 hrs post last dose by immunohistochemistry; format: functional, organism-based
In short: (§2)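 Nude athymic (nu/nu) mice carrying NCI-N417 xenografts (cells injected with Matrigel), treated once tumors were 7–9 mm in diameter. Dosing was five consecutive daily i.p. doses of 100 mg kg–1, and mice were killed 12 h after the last dose (n = 2). Tumors were analyzed by immunohistochemistry for cleaved caspase-3, Ki-67 and p-Akt, with vehicle-treated tumors as comparison.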

[11] = Drug level in tumor of human NCI-N417 cell-xenograft athymic mouse model at 75 mg/kg, ip administered as single dose after 24 hrs by HPLC/MS/MS analysis; format: ADME, organism-based, Neoplasm; set-up: dose 75 mg/kg, route intraperitoneal; settings: in vivo; in short: as §1
[12] = Drug level in tumor of human NCI-N417 cell-xenograft athymic mouse model at 75 mg/kg, ip administered as single dose after 12 hrs by HPLC/MS/MS analysis; format: ADME, organism-based, Neoplasm; set-up: dose 75 mg/kg, route intraperitoneal; settings: in vivo; in short: as §1
[13] = target: Heat shock protein HSP 90-beta (Homo sapiens) (UniProt P08238); assay: Binding affinity to HSP90 in human NCI-H69 cells after 24 hrs by fluorescence polarization assay
[14] = target: Heat shock protein HSP 90-beta (Homo sapiens) (UniProt P08238); assay: Binding affinity to HSP90 in human NCI-H146 cells after 24 hrs by fluorescence polarization assay; format: cell-based
[15] = target: Heat shock protein HSP 90-beta (Homo sapiens) (UniProt P08238); assay: Inhibition of HSP90-mediated antiapoptotic activity in human WBA cells assessed as induction of cell growth arrest at 10 after 96 hrs by propidium iodide staining-based flow cytometry
[16] = target: Heat shock protein HSP 90-beta (Homo sapiens) (UniProt P08238); assay: Binding affinity to HSP90 in human NCI-H209 cells after 24 hrs by fluorescence polarization assay; format: cell-based
[17] = tested on: NCI-H417; assay: Anticancer activity against human NCI-N417 cells xenografted in ip dosed athymic mouse assessed as decrease in tumor Akt activity administered daily for 5 consecutive days measured after 12 hrs post last dose by immunohistochemistry; format: functional, organism-based; in short: as §2
[18] = target: Heat shock protein HSP 90-beta (Homo sapiens) (UniProt P08238); assay: Inhibition of HSP90-mediated antiapoptotic activity in human H69AR cells assessed as induction of cell growth arrest at 10 after 96 hrs by propidium iodide staining-based flow cytometry
[19] = target: Heat shock protein HSP 90-beta (Homo sapiens) (UniProt P08238); assay: Inhibition of HSP90-mediated antiapoptotic activity in human SKI-AC3 cells assessed as induction of cell growth arrest at 10 after 96 hrs by propidium iodide staining-based flow cytometry
[20] = target: Heat shock protein HSP 90-beta (Homo sapiens) (UniProt P08238); assay: Binding affinity to HSP90 in human NCI-N417 cells after 24 hrs by fluorescence polarization assay; format: cell-based; settings: NCI-H417
[21] = target: Heat shock protein HSP 90-beta (Homo sapiens) (UniProt P08238); assay: Inhibition of HSP90 in chemo-resistant human H69AR cells at 100 uM after 24 hrs by fluorescence polarization assay; format: cell-based
In short: (§3)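 Competitive fluorescence polarization in lysates of H69AR, SKI-AC3 and WBA cells, prepared in HFB buffer pH 7.3 and normalized to Hsp90. Tracer was 3 nM Cy3B-geldanamycin, with incubation for 24 h at 4 °C. EC50 was defined as 50% tracer displacement.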

[22] = Drug level in tumor of human NCI-N417 cell-xenograft athymic mouse model at 75 mg/kg, ip administered as single dose after 8 hrs by HPLC/MS/MS analysis; format: ADME, organism-based, Neoplasm; set-up: dose 75 mg/kg, route intraperitoneal; settings: in vivo; in short: as §1
[23] = tested on: NCI-H417; assay: Anticancer activity against human NCI-N417 cells xenografted in athymic mouse assessed as tumor growth inhibition at nontoxic dose administered ip daily for 5 consecutive days measured on day 20 post tumor implantation; format: functional, organism-based
In short: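 Nude athymic mice (n = 4) bearing NCI-N417 tumors of V = 50–90 mm3 were dosed i.p. and tumor growth was monitored. Results are given as mean ± s.d.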

[24] = target: Heat shock protein HSP 90-beta (Homo sapiens) (UniProt P08238); assay: Inhibition of HSP90-mediated proliferation of human NCI-N417 cells at 0.3 to 0.5 uM after 72 to 96 hrs by sulforhodamine B assay; format: cell-based; settings: NCI-H417
[25] = Drug level in tumor of human NCI-N417 cell-xenograft athymic mouse model at 75 mg/kg, ip administered as single dose after 36 hrs by HPLC/MS/MS analysis; format: ADME, organism-based, Neoplasm; set-up: dose 75 mg/kg, route intraperitoneal; settings: in vivo; in short: as §1
[26] = target: Heat shock protein HSP 90-beta (Homo sapiens) (UniProt P08238); assay: Inhibition of HSP90-mediated proliferation of human NCI-H187 cells at 0.3 to 0.5 uM after 72 to 96 hrs by intracellular ATP level assay
[27] = tested on: NCI-H417; assay: Anticancer activity against human NCI-N417 cells xenografted in athymic mouse assessed as decrease in tumor Akt activity at 75 mg/kg, ip administered daily for 5 consecutive days measured after 6 hrs post last dose by immunohistochemistry; format: functional, organism-based; set-up: dose 75 mg/kg
[28] = target: Heat shock protein HSP 90-beta (Homo sapiens) (UniProt P08238); assay: Inhibition of HSP90 in chemo-resistant human WBA cells at 100 uM after 24 hrs by fluorescence polarization assay; format: cell-based; in short: as §3
[29] = target: Heat shock protein HSP 90-beta (Homo sapiens) (UniProt P08238); assay: Inhibition of HSP90 in chemo-resistant human SKI-AC3 cells at 100 uM after 24 hrs by fluorescence polarization assay; format: cell-based; in short: as §3
[30] = target: Heat shock protein HSP 90-beta (Homo sapiens) (UniProt P08238); assay: Inhibition of HSP90-mediated proliferation of human NCI-H209 cells at 0.3 to 0.5 uM after 72 to 96 hrs by intracellular ATP level assay
[31] = Drug level in tumor of human NCI-N417 cell-xenograft athymic mouse model at 75 mg/kg, ip administered as single dose after 6 hrs by HPLC/MS/MS analysis; format: ADME, organism-based, Neoplasm; set-up: dose 75 mg/kg, route intraperitoneal; settings: in vivo; in short: as §1
[32] = target: Heat shock protein HSP 90-beta (Homo sapiens) (UniProt P08238); assay: Inhibition of HSP90-mediated proliferation of human NCI-H146 cells at 0.3 to 0.5 uM after 72 to 96 hrs by intracellular ATP level assay
[33] = target: Heat shock protein HSP 90-beta (Homo sapiens) (UniProt P08238); assay: Inhibition of HSP90-mediated proliferation of human NCI-H69 cells at 0.3 to 0.5 uM after 72 to 96 hrs by intracellular ATP level assay

Question: Which Drug uptake [1] does the source give for CC(C)NCCCn1c(Sc2cc3c(cc2I)OCO3)nc2c(N)ncnc21 [PU-H71] here?
Answer: Active

Question: And the Activity [2]?
Answer: Active

Question: And the Activity [3]?
Answer: Active

Question: What about the Activity [4] of the same compound?
Answer: Active

Question: What about the inhibition [5] of the same compound?
Answer: Active

Question: What about the Activity [6] of the same compound?
Answer: Active

Question: And the Activity [7]?
Answer: Active

Question: What about the inhibition [8] of the same compound?
Answer: 50%

Question: And the inhibition [9]?
Answer: 50%

Question: What about the Activity [10] of the same compound?
Answer: Dose-dependent effect

Question: What about the Drug uptake [11] of the same compound?
Answer: Active

Question: What about the Drug uptake [12] of the same compound?
Answer: Active

Question: What about the Activity [13] of the same compound?
Answer: Active

Question: What about the Activity [14] of the same compound?
Answer: Active

Question: What about the Activity [15] of the same compound?
Answer: Active

Question: What about the Activity [16] of the same compound?
Answer: Active

Question: And the inhibition [17]?
Answer: Dose-dependent effect

Question: And the Activity [18]?
Answer: Active

Question: And the Activity [19]?
Answer: Active

Question: What about the Activity [20] of the same compound?
Answer: Active

Question: What about the inhibition [21] of the same compound?
Answer: Active

Question: And the Drug uptake [22]?
Answer: Active

Question: What about the inhibition [23] of the same compound?
Answer: Active

Question: And the inhibition [24]?
Answer: 50%

Question: And the Drug uptake [25]?
Answer: Active

Question: What about the inhibition [26] of the same compound?
Answer: 50%

Question: What about the Activity [27] of the same compound?
Answer: Active

Question: And the inhibition [28]?
Answer: Active

Question: What about the inhibition [29] of the same compound?
Answer: Active

Question: And the inhibition [30]?
Answer: 50%

Question: What about the Drug uptake [31] of the same compound?
Answer: Active

Question: And the inhibition [32]?
Answer: 50%

Question: And the inhibition [33]?
Answer: 50%
